According to ChEMBL document CHEMBL4261642, “Design, synthesis, and ex vivo evaluation of a selective inhibitor for retinaldehyde dehydrogenase enzymes” (Bioorg Med Chem, 2018):
Calls of active or inactive are those of the source. The calls are words filed in the database; no cut-off is given here.

How the values were obtained:
[1] = target: T1, Retinal dehydrogenase 2 (Gallus gallus) (UniProt O93344); test: Inhibition of RALDH2 in living intact choroid isolated from normal chick eyes assessed as inhibition of ATRA synthesis after 24 hrs in presence of retinaldehyde and NAD+
T1 sequence (whole entry): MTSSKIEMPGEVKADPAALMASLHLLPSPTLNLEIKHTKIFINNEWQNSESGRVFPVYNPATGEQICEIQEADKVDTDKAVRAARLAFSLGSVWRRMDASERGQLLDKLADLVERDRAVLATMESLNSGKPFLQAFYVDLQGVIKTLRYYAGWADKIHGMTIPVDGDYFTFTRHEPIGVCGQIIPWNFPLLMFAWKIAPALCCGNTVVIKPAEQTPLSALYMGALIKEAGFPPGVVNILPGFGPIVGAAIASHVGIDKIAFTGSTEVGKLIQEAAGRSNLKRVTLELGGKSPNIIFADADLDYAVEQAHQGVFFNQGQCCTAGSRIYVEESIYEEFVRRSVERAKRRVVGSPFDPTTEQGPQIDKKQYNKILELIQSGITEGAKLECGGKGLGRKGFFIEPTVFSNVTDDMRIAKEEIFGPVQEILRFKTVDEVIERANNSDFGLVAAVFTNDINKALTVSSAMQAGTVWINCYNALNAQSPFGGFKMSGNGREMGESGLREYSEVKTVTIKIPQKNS

Gallus gallus [2] = species on record: Gallus gallus; test: (§1) Inhibition of N-terminal His6-tagged recombinant chick RALDH3 expressed in Escherichia coli BL21(DE3) cells at 100 nM using RAL as substrate assessed as Vmax preincubated for 20 mins followed by substrate addition and measured after 30 mins in presence of NADH by fluorescence assay (reference value: 107.3 +/- 15.97 pmol/microM/min)
[3] = Inhibition of N-terminal His6-tagged recombinant chick RALDH3 expressed in Escherichia coli BL21(DE3) cells using RAL as substrate measured after 30 mins in presence of NADH by Morrison's plot analysis; design: species or system Gallus gallus
Summary of the method: (§2)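 Ki obtained by fitting the Morrison tight-binding equation to the 20-min pre-incubation retinaldehyde/NADH fluorescence inhibition data. Inputs were enzyme concentration (RALDH1 0.358, RALDH2 0.091, RALDH3 0.355, hRALDH2 0.176 μM), substrate concentration and Km. Triplicates from 3–5 independent experiments.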

[4] = target: T1, Retinal dehydrogenase 2 (Gallus gallus); test: Inhibition of N-terminal His6-tagged recombinant chick RALDH2 expressed in Escherichia coli BL21(DE3) cells at 50 nM using RAL as substrate assessed as remaining activity preincubated for 20 mins followed by compound washout by ultrafiltration and subsequent addition of substrate and measured after 30 mins in presence of NADH by fluorescence assay (reference value: 100.0 +/- 11.57%)
Summary of the method: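 Chick RALDH2 (91 nM) pre-incubated 20 min with 0–50 nM inhibitor. Unbound inhibitor removed by ultrafiltration before adding 250 μM retinaldehyde and 4 mM NAD+, 30 min at 37°C. NADH measured fluorimetrically. Activity expressed as % of vehicle. Triplicates; one-way ANOVA with Bonferroni test.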

Gallus gallus [5] = species on record: Gallus gallus; test: as §1, with “Km” for “Vmax”, “84.45” for “107.3”, “30.99 microM)” for “15.97 pmol/microM/min)”
Gallus gallus [6] = species on record: Gallus gallus; test: as §1, with “250” for “100”
[7] = target: T2, Aldehyde dehydrogenase 1A1 (Gallus gallus, UniProt P27463); test: Inhibition of N-terminal His6-tagged recombinant chick RALDH1 expressed in Escherichia coli BL21(DE3) cells using RAL as substrate measured after 30 mins in presence of NADH by Morrison's plot analysis
T2 sequence (P27463 whole entry): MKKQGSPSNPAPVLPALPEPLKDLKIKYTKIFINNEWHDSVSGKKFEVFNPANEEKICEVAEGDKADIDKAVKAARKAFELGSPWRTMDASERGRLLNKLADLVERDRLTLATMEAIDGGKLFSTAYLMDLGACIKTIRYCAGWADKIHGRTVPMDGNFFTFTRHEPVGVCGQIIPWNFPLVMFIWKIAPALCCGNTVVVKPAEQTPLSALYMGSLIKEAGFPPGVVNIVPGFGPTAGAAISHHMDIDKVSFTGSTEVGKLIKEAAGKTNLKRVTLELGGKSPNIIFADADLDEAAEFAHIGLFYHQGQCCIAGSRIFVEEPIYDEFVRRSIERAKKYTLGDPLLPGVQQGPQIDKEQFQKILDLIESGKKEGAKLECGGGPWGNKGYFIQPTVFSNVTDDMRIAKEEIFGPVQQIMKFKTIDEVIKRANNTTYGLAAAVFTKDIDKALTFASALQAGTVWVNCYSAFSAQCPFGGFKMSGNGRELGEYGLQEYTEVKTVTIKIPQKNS
Summary of the method: as §2

[8] = target: T1, Retinal dehydrogenase 2 (Gallus gallus); test: Inhibition of N-terminal His6-tagged recombinant chick RALDH2 expressed in Escherichia coli BL21(DE3) cells at 250 nM using RAL as substrate assessed as remaining activity preincubated for 40 mins followed by all-trans-retinaldehyde and substrate addition measured after 30 mins in presence of NAD+ by fluorescence assay
Summary of the method: (§3)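 Chick RALDH2 (91 nM) pre-incubated with 250 nM inhibitor for 0–80 min at 37°C, alone or with 250 μM retinaldehyde or 250 μM NAD+. Reaction then started with the missing substrate and/or cofactor (250 μM retinaldehyde, 4 mM NAD), 30 min at 37°C. Fluorimetric NADH; % activity remaining. Triplicates.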

[9] = target: T1, Retinal dehydrogenase 2 (Gallus gallus); test: Inhibition of N-terminal His6-tagged recombinant chick RALDH2 expressed in Escherichia coli BL21(DE3) cells up to 500 nM using RAL as substrate assessed as Kinact/Ki ratio preincubated up to 40 mins followed by substrate addition and measured after 30 mins in presence of NADH by fluorescence assay
Summary of the method: (§4)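 Chick RALDH2 pre-incubated 10, 20 and 40 min with 0–500 nM inhibitor, then assayed with retinaldehyde/NAD+ by fluorimetric NADH. kobs taken from linear regression of log % activity remaining versus pre-incubation time. KI and kinact obtained by nonlinear regression of kobs versus inhibitor concentration.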

[10] = target: T1, Retinal dehydrogenase 2 (Gallus gallus); test: Inhibition of N-terminal His6-tagged recombinant chick RALDH2 expressed in Escherichia coli BL21(DE3) cells at 250 nM using RAL as substrate assessed as enzyme recovery preincubated with compound and 250 uM NAD+ up to 80 mins and measured after 30 mins in presence of NAD+ by fluorescence assay; design: scale not given: the % may be the effect or the level left
Summary of the method: as §3

Retinal dehydrogenase 2 [11] = target: T3, Retinal dehydrogenase 2 (Gallus gallus, UniProt O93344); test: Inhibition of N-terminal His6-tagged recombinant chick RALDH2 expressed in Escherichia coli BL21(DE3) cells up to 500 nM using RAL as substrate preincubated up to 40 mins followed by substrate addition and measured after 30 mins in presence of NADH by fluorescence assay
T3 sequence (O93344 whole entry): T1 sequence (whole entry)
Summary of the method: as §4

[12] = target: T1, Retinal dehydrogenase 2 (Gallus gallus); test: Inhibition of chick RALDH2 expressed in doxycycline-inducible HEK293 cells assessed as inhibition of ATRA synthesis at 1 uM after 24 hrs in presence of […]; assay type: cell-based
[13] = target: T4, Aldehyde dehydrogenase 1A1 (Gallus gallus) (UniProt P27463); test: Irreversible inhibition of N-terminal His6-tagged recombinant chick RALDH1 expressed in Escherichia coli BL21(DE3) cells using RAL as substrate assessed as reduction in enzyme Vmzx preincubated for 20 mins followed by substrate addition and measured after 30 mins in presence of NADH by fluorescence assay
T4 sequence (whole entry): T2 sequence (P27463 whole entry)

Retinal dehydrogenase 2 [14] = target: T3, Retinal dehydrogenase 2; test: Inhibition of chick RALDH2 expressed in doxycycline-inducible HEK293 cells assessed as inhibition of ATRA synthesis after 24 hrs in presence of […]; assay type: cell-based

For `CC1=C(/C=C/C(C)=C/C=C/C(C)=C/C(=O)C(Cl)Cl)C(C)(C)CCC1`, which inhibition [1] is on record?
Its inhibition is “inactive”.

What about the Vmax (Gallus gallus [2]) of the same compound?
Its Vmax is 68.4 pmol/µM/min.

And the Ki [3]?
The Ki was 6.74 nM.

And the Activity [4]?
Its Activity is 23%.

What about the Km (Gallus gallus [5]) of the same compound?
Its Km is 52.7 µM.

What about the Vmax (Gallus gallus [6]) of the same compound?
Its Vmax is 41.6 pmol/µM/min.

And the Ki [7]?
Its Ki is 194 nM.

And the Activity [8]?
The Activity was 16.3%.

What about the Ratio [9] of the same compound?
Its Ratio is 124000 M⁻¹ min⁻¹.

What about the Activity [10] of the same compound?
Its Activity is 52 to 65%.

What about the Ki (Retinal dehydrogenase 2 [11]) of the same compound?
Its Ki is 128 nM.

What about the inhibition [12] of the same compound?
Its inhibition is 92%.

And the inhibition [13]?
Its inhibition is “Active”.

And the IC50 (Retinal dehydrogenase 2 [14])?
Its IC50 is 187 nM.
